The results in this text go back to ChEMBL document CHEMBL1926559, “Metabolic and electrochemical mechanisms of dimeric naphthoquinones cytotoxicity in breast cancer cells” (Bioorg Med Chem, 2011).

Calls of active or inactive are those of the source. The calls are words filed in the database; no cut-off is given here.

Experiment [1] concerns MCF7. The experiment is described as follows: Cytotoxicity against human MCF7 cells assessed as decrease in oxygen consumption at 20 uM by Clark-type oxygen electrode analysis. The format is functional, cell-based. In a few lines: (§1)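 After 3 h exposure to 20 μM compound or DMSO, cells trypsinized, PBS-washed, pelleted; 5×10⁶ cells in 0.8 mL PBS with 10% FCS placed in a Clark-type oxygen electrode chamber to measure O2 consumption; duplicate experiments.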

In experiment [2] the test system is MDA-MB-453. Description: Antiproliferative activity against human MDA-MB-453 cells assessed as decrease in ATP level in viable cells at >20 uM after 4 hrs by CellTiter-Glo luminescent assay relative to control. It is filed as functional, cell-based. The method in brief: (§2)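 10,000 cells per well, treated in sextuplet with DMSO or 5, 10, 20 or 50 μM for 4 h. ATP read by CellTiter-Glo luminescence, normalized to average count of viable trypan-blue-excluding cells per condition, expressed relative to DMSO.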
Background: Cellular ATP, detected with luciferase, serves as a proxy for viable cell number.

Experiment [3] deals with MCF7. The experiment is described as follows: Cytotoxicity against DCFDA-treated human MCF7 cells assessed as increase in ROS production […] by flow cytometric analysis. The format is functional, cell-based. In a few lines:
(§3)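 Cells preloaded with 5μM carboxy-DCFDA for 30 min, then exposed to 20 μM compound or DMSO for 2 h, collected and analysed by flow cytometry (488 nm excitation, 530 nm emission); percentage of fluorescent cells vs DMSO; triplicate samples, two separate experiments.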

The subject of experiment [4] is MCF7. Description: Antiproliferative activity against human MCF7 cells assessed as cell survival at 50 uM by trypan blue exclusion assay relative to control. To be noted: read-out: Survival. The format is functional. In a few lines: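 MCF-7 cells kept in DMEM with 10% fetal bovine serum and 1% antibiotics at 37°C, 5% CO2, grown at 1×10⁵ cells/mL. Cells were exposed to DMSO vehicle or DMSO-dissolved compound. Viability was scored by trypan blue exclusion cell counts, done in triplicate and given as mean ± SD. Survival was expressed relative to the DMSO control.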

In experiment [5] the test system is MDA-MB-453. Description: Cytotoxicity against DCFDA-treated human MDA-MB-453 cells assessed as increase in ROS production after 30 mins by flow cytometric analysis. The format is functional. The method in brief:
as §3
(Flow cytometry measures light scatter and fluorescence of single cells or particles in a stream.)

Experiment [6] deals with MDA-MB-453. Description: Cytotoxicity against human MDA-MB-453 cells assessed as decrease in oxygen consumption at 20 uM by Clark-type oxygen electrode analysis. It is filed as functional, cell-based. The method in brief:
as §1

The subject of experiment [7] is MCF7. Description: Antiproliferative activity against human MCF7 cells assessed as decrease in ATP level in viable cells after 4 hrs by CellTiter-Glo luminescent assay relative to control. The format is functional, cell-based. The method in brief: as §2
The subject of experiment [8] is MCF7. Description: Antiproliferative activity against human MCF7 cells after 4 hrs by MTT assay. It is filed as functional, cell-based. In a few lines:
(§4)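 Cells in DMEM with 10% FBS and 1% antibiotics, 37°C, 5% CO2; equal numbers plated in three or more replicates, attached overnight, then exposed to 5, 10, 20 or 50 μM (DMSO vehicle) in complete medium for 4 h. Then 0.5 mg/ml MTT for 1 h, medium replaced with PBS, absorbance at 570 nm minus 690 nm background; compared to DMSO.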

Experiment [9] concerns MDA-MB-453. Description: Antiproliferative activity against human MDA-MB-453 cells assessed as decrease in ATP level in viable cells at 20 uM after 4 hrs by CellTiter-Glo luminescent assay relative to control. It is filed as functional. In a few lines:
as §2

In experiment [10] the test system is MDA-MB-453. The experiment is described as follows: Antiproliferative activity against human MDA-MB-453 cells after 4 hrs by MTT assay. It is filed as functional, cell-based. In a few lines:
as §4

Experiment [11] relates to MDA-MB-453. The experiment is described as follows: Growth inhibition of human MDA-MB-453 cells by trypan blue exclusion assay. The format is functional, cell-based. The method in brief:
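Viability counted by trypan blue exclusion; cells grown at 1×10⁵ cells/mL, counts done in triplicate, mean ± SD relative to DMSO.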

Experiment [12] has as its system MDA-MB-453. Description: Antiproliferative activity against human MDA-MB-453 cells assessed as decrease in ATP level in viable cells at 10 uM after 4 hrs by CellTiter-Glo luminescent assay relative to control. The format is functional. The method in brief:
as §2

One may read the IC50 as the point on the concentration scale where inhibition reaches its midpoint. Higher therefore signals weaker potency.

With `O=C1C(O)=C(C2=C(Cl)C(=O)c3ccccc3C2=O)C(=O)c2ccccc21`, the result in the experiment on MCF7 [1], in the experiment on MDA-MB-453 [2], in the experiment on MCF7 [3], in the experiment on MCF7 [7] and with MCF7 [8] was inactive. In addition, the viability at 50 µM with MCF7 [4] amounted to 80%. Besides, the Activity in the experiment on MDA-MB-453 [5] is 50%; with MDA-MB-453 [9], 60%; in the experiment with MDA-MB-453 [10] it was “Dose-dependent effect”; with MDA-MB-453 [12], 53%. For the same compound, the result in the experiment on MDA-MB-453 [6] was Active. Moreover, the IC50 in the experiment on MDA-MB-453 [11] is 15 µM.
As for `CC(C)=CCC[C@]1(C)C=Cc2c(ccc3c2C(=O)C(O)=C(C2=C(Cl)C(=O)c4ccccc4C2=O)C3=O)O1`, the outcome in the experiment with MCF7 [1], in the experiment with MDA-MB-453 [2], in the experiment on MCF7 [3], in the experiment on MCF7 [7], in the experiment with MCF7 [8] and in the experiment with MDA-MB-453 [12] was inactive. Also, the viability at 50 µM in the experiment with MCF7 [4] stood at 85%. The figures for the Activity in the experiment with MDA-MB-453 [5], with MDA-MB-453 [9] and in the experiment on MDA-MB-453 [10] were 50%, 27% and “Dose-dependent effect”, respectively. In addition, the outcome in the experiment with MDA-MB-453 [6] was Active. The same compound registered an IC50 in the experiment with MDA-MB-453 [11] of 34 µM.
On to `COc1ccc2c(c1)C(=O)C(C1=C(Cl)C(=O)c3ccccc3C1=O)=C(O)C2=O`, for which the outcome in the experiment on MCF7 [1], in the experiment on MDA-MB-453 [2], in the experiment on MCF7 [3], with MCF7 [7] and in the experiment on MCF7 [8] was inactive. Moreover, the viability at 50 µM in the experiment on MCF7 [4] turned out to be 83%. The Activity in the experiment on MDA-MB-453 [5] was 50%; with MDA-MB-453 [9] it was 60%; in the experiment with MDA-MB-453 [10], “Dose-dependent effect”; in the experiment on MDA-MB-453 [12], 37%. Besides, in the experiment on MDA-MB-453 [6], the outcome was Active. In the experiment with MDA-MB-453 [11], this compound had an IC50 of 17 µM.
